In ChEMBL document CHEMBL1287776, “Synthesis and biological evaluations of P4-benzoxaborole-substituted macrocyclic inhibitors of HCV NS3 protease” (Bioorg Med Chem Lett, 2010):

How the values were obtained:
Hepatitis C virus [1] = experiment: Antiviral activity against HCV 1b infected in human Huh-7 cells after 48hrs by luciferase assay; assay type: functional, organism-based, Hepacivirus hominis; settings: genotype 1b, Huh-7, 48 h
Outline: (§1)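 Subgenomic (NS3-NS5B) luciferase replicon cells for genotype 1a or 1b. The 1b ET line is stably transfected with a firefly luciferase-ubiquitin-neo replicon carrying cell culture adaptive mutations. Cells are seeded at 5 × 10³/well onto compounds in 1% DMSO final. Luciferase is read after 48 h. EC50 comes from an 11-point, 3-fold dilution curve, as % inhibition versus no-compound control, with a four-parameter logistic fit.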

[2] = Inhibition of HCV 1a NS3/4A protease by FRET assay; design: species or system Hepatitis C virus subtype 1a
Outline: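 FRET assay with the genotype 1a NS3/4A protease domain and a fluorogenic peptide substrate. Buffer is 50 mM HEPES, 20% sucrose, 5 mM DTT and 0.05% NP-40. Initial rates are read at ex 490/em 520 nm. IC50 values are means of duplicate or triplicate experiments.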

Hepatitis C virus [3] = experiment: Antiviral activity against HCV 1a infected in human Huh-7 cells after 48hrs by luciferase assay; assay type: functional, organism-based, Hepacivirus hominis; settings: subtype 1a, Huh-7, 48 h; outline: as §1
Rattus norvegicus [4] = experiment: (§2) Oral bioavailability in rat; assay type: ADME, organism-based; settings: in vivo, BLD = below limit of detection
Outline: (§3)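 Rat pharmacokinetics with blood drawn from both the jugular and portal veins after oral dosing, with IV dosing as reference. Absorption is calculated from portal vein drug levels. Oral bioavailability is calculated from jugular vein levels, each compared with levels after IV administration.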

Rattus norvegicus [5] = species: Rattus norvegicus; experiment: Metabolic absorption in rat; assay type: ADME, organism-based; settings: in vivo; outline: as §3
[6] = as §2; assay type: ADME, organism-based; settings: in vivo; outline: as §3

EC50 (Hepatitis C virus [1]) [nM] | IC50 [2] [nM] | EC50 (Hepatitis C virus [3]) [nM] | F (Rattus norvegicus [4]) | Activity (Rattus norvegicus [5]; BLD = below limit of detection) | bioavailability [6] [%] | Activity (Rattus norvegicus [5]) [%] | Structure (SMILES)
1.5 | < 0.2 | 35 |  |  |  |  | O=C(Nc1cc2c(cc1F)COB2O)N[C@H]1CCCCC/C=C\[C@@H]2C[C@@]2(C(=O)NS(=O)(=O)C2CC2)NC(=O)C2C[C@@H](OC(=O)N3Cc4cccc(F)c4C3)CN2C1=O (some centres undefined)
3.9 | 0.4 | 50.1 |  |  |  |  | COc1cnc(O[C@@H]2CC3C(=O)N[C@]4(C(=O)NS(=O)(=O)C5CC5)C[C@H]4/C=C\CCCCC[C@H](NC(=O)NCc4ccc5c(c4)B(O)OC5)C(=O)N3C2)c2cc(Cl)ccc12 (some centres undefined)
0.5 | 4.1 | 4.2 | BLD | BLD |  |  | COc1ccc2c(O[C@@H]3CC4C(=O)N[C@]5(C(=O)NS(=O)(=O)C6CC6)C[C@H]5/C=C\CCCCC[C@H](NC(=O)NCc5ccc6c(c5)B(O)OC6)C(=O)N4C3)cc(-c3nc(C(C)C)cs3)nc2c1C (some centres undefined)
1.2 | 5.6 | 12.5 |  |  |  |  | COc1ccc2c(O[C@@H]3CC4C(=O)N[C@]5(C(=O)NS(=O)(=O)C6CC6)C[C@H]5/C=C\CCCCC[C@H](NC(=O)Nc5ccc6c(c5)B(O)OC6)C(=O)N4C3)cc(-c3nc(C(C)C)cs3)nc2c1C (some centres undefined)
3.9 | 0.6 | 60.3 |  |  |  |  | COc1cnc(O[C@@H]2CC3C(=O)N[C@]4(C(=O)NS(=O)(=O)C5CC5)C[C@H]4/C=C\CCCCC[C@H](NC(=O)Nc4ccc5c(c4)B(O)OC5)C(=O)N3C2)c2cc(Cl)ccc12 (some centres undefined)
3.7 | 0.4 | 159 |  |  | 0.5 | 0.9 | O=C(Nc1ccc2c(c1)B(O)OC2)N[C@H]1CCCCC/C=C\[C@@H]2C[C@@]2(C(=O)NS(=O)(=O)C2CC2)NC(=O)C2C[C@@H](OC(=O)N3Cc4cccc(F)c4C3)CN2C1=O (some centres undefined)
0.9 | 0.4 | 160 |  |  | 0.7 | 0.6 | O=C(NCc1ccc2c(c1)B(O)OC2)N[C@H]1CCCCC/C=C\[C@@H]2C[C@@]2(C(=O)NS(=O)(=O)C2CC2)NC(=O)C2C[C@@H](OC(=O)N3Cc4cccc(F)c4C3)CN2C1=O (some centres undefined)

Second part, the compound before the results:

Structure (SMILES) | EC50 (Hepatitis C virus [1]) [nM] | IC50 [2] [nM] | EC50 (Hepatitis C virus [3]) [nM] | F (Rattus norvegicus [4]) | Activity (Rattus norvegicus [5]; BLD = below limit of detection) | bioavailability [6] [%] | Activity (Rattus norvegicus [5]) [%]
COc1ccc2c(O[C@@H]3C[C@H]4C(=O)N[C@]5(C(=O)NS(=O)(=O)C6CC6)C[C@H]5/C=C\CCCCN(C)C(=O)[C@@H]4C3)cc(-c3nc(C(C)C)cs3)nc2c1C [SIMEPREVIR] | 1.4 | 10 | 2.3 |  |  |  | 
O=C(N[C@H]1CCCCC/C=C\[C@@H]2C[C@@]2(C(=O)NS(=O)(=O)C2CC2)NC(=O)C2C[C@@H](OC(=O)N3Cc4cccc(F)c4C3)CN2C1=O)Oc1ccc2c(c1)COB2O (some centres undefined) | 172 | 2.4 | 3550 |  |  |  | 
CC1OB(O)c2cc(NC(=O)N[C@H]3CCCCC/C=C\[C@@H]4C[C@@]4(C(=O)NS(=O)(=O)C4CC4)NC(=O)C4C[C@@H](OC(=O)N5Cc6cccc(F)c6C5)CN4C3=O)c(F)cc21 (some centres undefined) | 1.2 | 0.4 | 20 |  |  |  | 
O=C(N[C@H]1CCCCC/C=C\[C@@H]2C[C@@]2(C(=O)NS(=O)(=O)C2CC2)NC(=O)C2C[C@@H](OC(=O)N3Cc4cccc(F)c4C3)CN2C1=O)Oc1ccc2c(c1)B(O)OC2 (some centres undefined) | 15 | 1.6 | 661 |  |  |  | 
CC(C)(C)OC(=O)N[C@H]1CCCCC/C=C\[C@@H]2C[C@@]2(C(=O)NS(=O)(=O)C2CC2)NC(=O)[C@@H]2C[C@@H](OC(=O)N3Cc4cccc(F)c4C3)CN2C1=O [DANOPREVIR] | 1.1 | 0.4 | 1 |  |  | 20 | 17.4
